For orientation: IC50 means the midpoint of a concentration-inhibition curve. A word on the bioavailability: it is dose-corrected exposure relative to a reference, in per cent. High values mean much systemic uptake, low ones little systemic uptake. As a reminder, the inhibition is the relative decrease from the control value, in per cent. Usually Papp stands for a coefficient for how fast a substance crosses the barrier.

Structures are written as SMILES.

The results in this text go back to ChEMBL document CHEMBL3864163, “I. Discovery of a novel series of CXCR3 antagonists. Multiparametric optimization of N,N-disubstituted benzylamines” (Bioorg Med Chem Lett, 2016).

Data set [1] addresses T1, C-X-C chemokine receptor type 3 (Homo sapiens, UniProt P49682).
T1 sequence (P49682 whole entry): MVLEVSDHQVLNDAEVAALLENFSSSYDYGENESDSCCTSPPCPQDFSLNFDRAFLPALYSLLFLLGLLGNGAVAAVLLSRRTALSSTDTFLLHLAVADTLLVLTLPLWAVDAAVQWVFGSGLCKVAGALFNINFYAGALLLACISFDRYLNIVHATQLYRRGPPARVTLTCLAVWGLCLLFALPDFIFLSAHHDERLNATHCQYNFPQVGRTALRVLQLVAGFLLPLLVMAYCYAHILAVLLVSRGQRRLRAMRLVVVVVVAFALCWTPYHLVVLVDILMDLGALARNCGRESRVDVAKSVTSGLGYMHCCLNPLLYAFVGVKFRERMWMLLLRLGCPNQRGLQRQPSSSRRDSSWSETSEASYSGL
In words: Displacement of [125I]-CXCL10 from human recombinant CXCR3 transfected in Flp-In-CHO cell membranes after 60 mins by gamma counting method. A general note: Displacement assays read how much labelled ligand stays bound in the presence of the test substance.

A short description of data set [2]: Metabolic stability in human liver microsomes assessed as parent compound remaining in presence of NADPH by LC-MS/MS method. It is filed as ADME. In a few lines:
(§1)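 Compound incubated with liver microsomes (human or mouse) plus NADPH at 37 °C. Loss of parent was followed by LC-MS-MS and reported as percent. Stability bands: low <40%, medium 40–60%, high >60%.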

A short description of data set [3]: Absolute oral bioavailability in Balb/c mouse at 10 mg/kg. The format is ADME, organism-based. Particulars: in vivo. In a few lines: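 Male Balb/c mice dosed once orally at 10 mg/kg and once intravenously at 3 mg/kg. Either 4 animals per route were profiled individually, or sparse sampling used 24 mice with 3 per time point for mean profiles. Absolute oral bioavailability was derived from the two routes.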

The nature of data set [4]: Metabolic stability in mouse liver microsomes assessed as parent compound remaining in presence of NADPH by LC-MS/MS method. The format is ADME. In a few lines:
as §1
Background: Microsomes from liver hold many membrane-bound enzymes, among them those of drug oxidation.

Data set [5] addresses T2, C-X-C chemokine receptor type 3 (Homo sapiens) (UniProt P49682).
T2 sequence (whole entry): T1 sequence (P49682 whole entry)
In words: Displacement of [125I]-CXCL10 from human recombinant CXCR3 transfected in Flp-In-CHO cell membranes at 10 uM after 60 mins by gamma counting method relative to control.

Data set [6] has as its target T3, Muscarinic acetylcholine receptor M2 (Homo sapiens) (UniProt P08172).
T3 sequence (whole entry): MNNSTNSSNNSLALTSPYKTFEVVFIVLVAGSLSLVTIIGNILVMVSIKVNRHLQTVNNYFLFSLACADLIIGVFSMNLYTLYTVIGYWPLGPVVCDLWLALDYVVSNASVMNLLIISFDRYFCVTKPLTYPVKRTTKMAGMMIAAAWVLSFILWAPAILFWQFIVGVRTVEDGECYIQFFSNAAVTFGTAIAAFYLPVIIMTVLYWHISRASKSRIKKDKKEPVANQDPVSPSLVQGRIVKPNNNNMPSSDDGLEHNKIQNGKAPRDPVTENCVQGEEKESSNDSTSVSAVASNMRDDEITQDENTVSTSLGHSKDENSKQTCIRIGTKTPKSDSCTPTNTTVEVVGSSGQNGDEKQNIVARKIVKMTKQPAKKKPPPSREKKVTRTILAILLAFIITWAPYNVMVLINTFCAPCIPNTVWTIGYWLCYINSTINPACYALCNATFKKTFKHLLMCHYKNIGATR
The experiment in a line: Displacement of [3H]AF-DX384 from recombinant human muscarinic M2 receptor expressed in CHO cells at 10 uM after 60 mins by scintillation counting method relative to control. The format is cell-based.

The nature of data set [7]: Apparent permeability across human Caco2 cells after 2 hrs by LC-MS method. It is filed as ADME, cell-based. Particulars: Caco-2. In a few lines:
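Caco-2 monolayers checked for integrity, then dosed alongside high- and low-permeability controls. Apical and basal samples taken at 2 h. Four transport conditions: A-B at pH 6.5/7.4 (0% or 0.5% BSA apical, 5% BSA basal), and A-B and B-A at pH 7.4/7.4 (0.5% BSA both sides). Compound quantified by LC/MS. Rapid transport defined as Papp >20 nm/s.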
(Caco-2 monolayers are a common model of the intestinal barrier.)

In data set [8] the target is Mu-type opioid receptor (Homo sapiens) (UniProt P35372). The experiment in a line: Displacement of [3H]DAMGO from recombinant human mu opioid receptor expressed in HEK293 cells at 10 uM after 60 mins by scintillation counting method relative to control. It is filed as cell-based.
Data set [9] deals with T4, Alpha-1A adrenergic receptor (Homo sapiens) (UniProt P35348).
T4 sequence (whole entry): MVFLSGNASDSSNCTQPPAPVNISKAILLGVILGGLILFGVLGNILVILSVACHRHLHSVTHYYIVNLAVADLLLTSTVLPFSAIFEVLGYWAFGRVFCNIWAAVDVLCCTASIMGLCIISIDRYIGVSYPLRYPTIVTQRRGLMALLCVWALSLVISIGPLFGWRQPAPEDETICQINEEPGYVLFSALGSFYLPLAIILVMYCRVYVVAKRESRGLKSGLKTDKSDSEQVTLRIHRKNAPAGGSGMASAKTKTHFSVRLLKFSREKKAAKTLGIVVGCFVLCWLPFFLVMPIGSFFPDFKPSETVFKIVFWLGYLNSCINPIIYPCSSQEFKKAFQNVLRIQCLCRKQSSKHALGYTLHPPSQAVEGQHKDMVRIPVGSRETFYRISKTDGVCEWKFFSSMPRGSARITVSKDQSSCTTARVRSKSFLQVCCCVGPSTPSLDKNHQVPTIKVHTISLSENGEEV
In words: Displacement of [3H]prazosin from recombinant human alpha 1A adrenergic receptor expressed in CHO cells at 10 uM after 60 mins by scintillation counting method relative to control. The format is cell-based.

Data set [10] can be described thus: Intrinsic clearance in human hepatocytes assessed per 10^6 cells at 5 uM. It is filed as ADME, cell-based, Hepatocyte.

Sequence of Mu-type opioid receptor (Homo sapiens) (P35372 whole entry): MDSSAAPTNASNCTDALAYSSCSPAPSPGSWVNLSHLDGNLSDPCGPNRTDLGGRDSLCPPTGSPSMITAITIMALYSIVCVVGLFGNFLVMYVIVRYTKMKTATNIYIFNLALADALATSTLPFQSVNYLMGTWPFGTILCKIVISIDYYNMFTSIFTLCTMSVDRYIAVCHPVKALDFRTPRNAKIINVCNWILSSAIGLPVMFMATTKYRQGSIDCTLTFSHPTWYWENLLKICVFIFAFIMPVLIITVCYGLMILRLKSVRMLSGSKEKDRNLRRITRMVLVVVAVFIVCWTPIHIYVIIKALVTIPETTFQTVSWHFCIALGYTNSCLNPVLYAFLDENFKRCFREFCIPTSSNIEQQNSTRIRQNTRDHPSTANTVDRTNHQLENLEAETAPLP

As to `COc1cc(CN(CCCC(=O)O)C(C)c2ccc3c(c2)CCO3)ccc1OCCN1C(=O)CCC1=O` (stereo not drawn), the IC50 in [1] worked out at 210 nM. Besides, the Stability came out at 100% in data set [2] and 95% in [4]. The molecule further registered a bioavailability in data set [3] of 2%.

Turning to `COc1cc(CN(C)C(C)c2ccc3c(c2)CCO3)ccc1OCN1C(=O)CCC1=O` (stereo not drawn), in data set [5], the inhibition turned out to be 8%.

`COc1cc(CN(C[C@H]2CC[C@H](C(=O)O)CC2)C(C)c2ccc3c(c2)CCO3)ccc1OCCN1C(=O)CSC1=O` (stereo partly drawn): the inhibition in [6] came out at 72%; in data set [8], 94%. Also, the Stability in [2] and in [4] was 73% each time. Besides, the Papp at 2 h in [7] amounted to 2.93 ×10⁻⁶ cm/s.

With `COc1cc(CN(C[C@H]2CC[C@H](C(=O)O)CC2)[C@@H](C)c2ccc(Cl)cc2)ccc1OCCN1C(=O)CCC1=O`, the Stability in data set [2] and in [4] was 91% throughout. This molecule yielded a bioavailability in data set [3] of 13.3%. In addition, in data set [7], the Papp at 2 h stood at 5.28 ×10⁻⁶ cm/s. For the same molecule, the inhibition in data set [8] came to 74%.

As to `COc1cc(CN(C[C@H]2CC[C@H](C(=O)O)CC2)[C@H]2CCc3cc(Cl)ccc32)ccc1OCCN1C(=O)CCC1=O`, the inhibition in [9] stood at 25%; in data set [8], 43%. Besides, the Stability was 70% in data set [2] and 79% in data set [4]. This molecule also had a bioavailability in data set [3] of 24%. Also, the CLH in [10] amounted to 0.112 mL/h. Also, the Papp at 2 h in [7] was determined as 7.52 ×10⁻⁶ cm/s.

As for `CC(c1ccc2c(c1)CCO2)N(Cc1ccc(OCCN2C(=O)CCC2=O)c(Cl)c1)C[C@H]1CC[C@H](C(=O)O)CC1` (stereo partly drawn), in [6], the inhibition came out at 98%. The Stability in [2] is given as 56%; in data set [4] it was 92%. In addition, in [7], the Papp at 2 h turned out to be 3.95 ×10⁻⁶ cm/s.

As to `COc1cc(CN(C[C@H]2CC[C@H](C(=O)O)CC2)[C@H]2CCc3c2ccc(Cl)c3F)ccc1OCCN1C(=O)CCC1=O`, in data set [6], the inhibition amounted to 16%. In addition, the Stability in data set [2] came out at 73%; in [4], 81%. The molecule further came in with a bioavailability in data set [3] of 47%. Besides, the CLH in [10] was determined as 0.031 mL/h. For the same molecule, the Papp at 2 h in data set [7] came out at 2.97 ×10⁻⁶ cm/s.

In the case of `CCc1cc(CN(C[C@H]2CC[C@H](C(=O)O)CC2)[C@H]2CCc3cc(Cl)ccc32)ccc1OCCN1C(=O)CCC1=O`, in [6], the inhibition amounted to 37%. For the same molecule, the Stability in data set [2] is 94%; in [4], 96%. The molecule also registered a CLH in data set [10] of 0.069 mL/h. Besides, the Papp at 2 h in [7] stood at 8.02 ×10⁻⁶ cm/s.

In the case of `Cc1cc(CN(C[C@H]2CC[C@H](C(=O)O)CC2)[C@@H](C)c2ccc(Cl)cc2)ccc1OCCN1C(=O)CN(C)C1=O`, in data set [1], the IC50 was 99 nM. Besides, the Stability in data set [2] amounted to 63%; in data set [4], 100%. In addition, the bioavailability in data set [3] amounted to 63.3%. Moreover, the CLH in [10] was determined as 0.234 mL/h. The Papp at 2 h in [7] was determined as 15.7 ×10⁻⁶ cm/s.

On to `COc1cc(CN(C)C(C)c2ccc3c(c2)CCO3)cc(OCCCN2C(=O)CCC2=O)c1` (stereo not drawn), for which the inhibition in data set [5] is 15%.

Consider `CC(c1ccc2c(c1)CCO2)N(C)Cc1ccc2c(c1)OC[C@H](CN1C(=O)CCC1=O)O2` (stereo partly drawn), for which the inhibition in [5] was found to be 36%.

For the molecule `COc1cc(CN(C[C@H]2CC[C@H](C(=O)O)CC2)[C@H]2CCc3c2ccc(Cl)c3Cl)ccc1OCCN1C(=O)CCC1=O`, in data set [6], the inhibition was found to be 0%. For the same molecule, the Stability in data set [2] worked out at 75%; in [4] it was 81%. In [10], the CLH turned out to be 0.083 mL/h. Also, in data set [7], the Papp at 2 h is 5.7 ×10⁻⁶ cm/s.

In the case of `COc1cc(CN(C)C(C)c2ccc3c(c2)CCO3)cc(OCCN2C(=O)CCC2=O)c1` (stereo not drawn), in data set [5], the inhibition was found to be 4%.

Turning to `COc1ccc(CN(C)C(C)c2ccc3c(c2)CCO3)cc1OCCN1C(=O)CCC1=O` (stereo not drawn), the inhibition in [5] stood at 18%.

Consider `Cc1cc(CN(C[C@H]2CC[C@H](C(=O)O)CC2)[C@@H](C)c2ccc(Cl)cc2)ccc1OCCN1C(=O)CCC1=O`, for which the inhibition turned out to be 71% in data set [9] and 97% in [6]. Besides, the Stability in data set [2] is reported as 73%; in [4], 87%. The molecule further showed a bioavailability in data set [3] of 93.5%. Further, the CLH in [10] was 0.138 mL/h. Further, the Papp at 2 h in [7] stood at 19.5 ×10⁻⁶ cm/s.

In the case of `COc1cc(CN(C[C@H]2CC[C@H](C(=O)O)CC2)[C@@H](C)c2ccc(Cl)cc2)ccc1OCCn1c(=O)ccn(C)c1=O`, the Stability in data set [2] was 62%; in data set [4] it was 76%. Further, the bioavailability in [3] stood at 26.7%. Moreover, the CLH in data set [10] was 0.159 mL/h. Also, the Papp at 2 h in [7] was 8.01 ×10⁻⁶ cm/s.

As to `COc1cc(CN(C)C(C)c2ccc3c(c2)CCO3)ccc1OCCCN1C(=O)CCC1=O` (stereo not drawn), the inhibition in [5] worked out at 39%.

Regarding `COc1cc(CN(C[C@H]2CC[C@H](C(=O)O)CC2)C(C)c2ccc3c(c2)CCO3)ccc1OCCN1C(=O)CCC1=O` (stereo partly drawn), the inhibition in data set [6] came to 54%. The Stability in data set [2] came out at 98%; in data set [4], 92%. Further, in data set [3], the bioavailability turned out to be 17.3%. Besides, in data set [7], the Papp at 2 h is 0.98 ×10⁻⁶ cm/s.

Regarding `COc1cc(CN(C[C@H]2CC[C@H](C(=O)O)CC2)C2CCc3cc(Cl)ccc32)ccc1OCCN1C(=O)CCC1=O` (stereo partly drawn), the inhibition was 52% in data set [9], 0% in data set [6] and 63 to 64% in data set [8]. The IC50 in data set [1] stood at 24 nM. Also, the figures for the Stability in [2] and in data set [4] were 66% and 78%, respectively. In addition, in data set [7], the Papp at 2 h was 8.98 ×10⁻⁶ cm/s.

`CC(c1ccc2c(c1)CCO2)N(C)Cc1ccc2c(c1)OCCN2CCN1C(=O)CCC1=O` (stereo not drawn): the inhibition in [5] was 7%.

For `COc1cc(CN(Cc2ccc(C(=O)O)cc2)C(C)c2ccc3c(c2)CCO3)ccc1OCCN1C(=O)CCC1=O` (stereo not drawn), in data set [1], the IC50 amounted to 120 nM. For the same molecule, the values for the Stability in data set [2] and in [4] were 61% and 63%, respectively. Also, in data set [3], the bioavailability came out at 9%.

As to `Cc1cc(CN(C[C@H]2CC[C@H](C(=O)O)CC2)C(C)c2ccc3c(c2)CCO3)ccc1OCCN1C(=O)CCC1=O` (stereo partly drawn), the figures for the inhibition in [6] and in data set [8] were 99% and 78%, respectively. In addition, the figures for the Stability in [2] and in [4] were 70% and 87%, respectively. This molecule gave a bioavailability in data set [3] of 4.1%. For the same molecule, in [7], the Papp at 2 h is 2.22 ×10⁻⁶ cm/s.
